High-throughput results deposited in PubChem BioAssay by Sanford-Burnham Center for Chemical Genomics.
APJ agonist – agonists of human APJ apelin receptor. actives 0.11% (n = 330,000). activation, % at 20 µM. CHO-K1 APJ PathHunter beta-arrestin, luminescence; 0% DMSO wells, 100% apelin. P35414. AID 2520;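 active means activation more than six SD over the plate average, tested at 20 µM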;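 further: 0% = DMSO alone and 100% = apelin-13 at 10 nM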
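Assay system – PathHunter CHO-K1 APJ (AGTRL-1) beta-arrestin reporter cells · Compound – one dose, 20 µM compound, 1% DMSO · Timing – compound 90 min 25 °C, reagent 1 h · Measured by – luminescence from split beta-galactosidase complementation, Galacton Star/Emerald II substrate · Measure – beta-arrestin recruitment to APJ as agonist activity, luminescent signal · Benchmarks – DMSO vs Apelin-13 10 nM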
CCR6 antag – CCR6 (human) receptor antagonism; P51684; CHO-K1 CCR6 PathHunter beta-arrestin, luminescence, CCL20-stimulated; inhibition, % at 20 µM; actives 0.49% (n = 340,000); AID 493098;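 active means compounds whose inhibition of the agonist-driven luminescence signal at 20 µM reaches about 50%, limit read from the data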;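 further: cells stimulated with CCL20 at 14 nM final; plate controls were DMSO with CCL20 for no effect and DMSO without agonist for full effect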
Target sequence (P51684 whole entry, looked up): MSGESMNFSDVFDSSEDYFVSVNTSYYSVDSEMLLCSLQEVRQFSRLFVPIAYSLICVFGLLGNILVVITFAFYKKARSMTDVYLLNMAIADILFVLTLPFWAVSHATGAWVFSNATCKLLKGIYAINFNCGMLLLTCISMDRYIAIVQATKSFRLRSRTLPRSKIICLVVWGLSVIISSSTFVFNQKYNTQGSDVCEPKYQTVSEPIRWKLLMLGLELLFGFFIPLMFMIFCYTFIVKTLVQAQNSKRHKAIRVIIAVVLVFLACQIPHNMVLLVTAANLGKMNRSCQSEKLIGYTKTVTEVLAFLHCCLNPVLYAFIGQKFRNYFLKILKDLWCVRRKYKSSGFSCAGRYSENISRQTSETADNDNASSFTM
CXCR6 block – blocks human CXCR6 beta-arrestin recruitment; actives 0.36% (n = 360,000); O00574; inhibition, % at 20 µM; CHO-K1 PathHunter CXCR6 beta-arrestin, luminescence; in the data active means inhibition above about 34%, passing the limit was not always enough;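 further: antagonist mode with CXCL16 agonist at 10 nM final; 0% = 10 nM CXCL16 with DMSO and 100% = unstimulated wells without agonist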
EBI2 block – antagonists of human EBI2 receptor. P32249. EBI2 beta-arrestin recruitment, luminescence, 7a,25-OHC stimulated. inhibition, % at 5 µM. actives 0.81% (n = 360,000); in the data active means inhibition above about 38%;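 further: enzyme fragment complementation signal reports receptor beta-arrestin coupling in cells; 0% = agonist plus DMSO wells and 100% = wells without agonist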
APJ antagonist – APJ receptor antagonism. CHO-K1 APJ beta-arrestin complementation, luminescence. inhibition, % at 20 µM. actives 0.32% (n = 330,000). P35414;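 active means inhibition above about 40% at 20 µM, limit read from the data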;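 further: cells challenged with 10 nM apelin-13 agonist together with compound; plate controls were apelin-13 plus DMSO wells for no effect and DMSO wells lacking apelin-13 for full effect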
Active calls of the source: *; . = not tested or not shown. Shown are actives, neighbours in structure and some others; about 1.5% of the full set was active somewhere.

SMILES | APJ agonist | CCR6 antag | CXCR6 block | EBI2 block | APJ antagonist
CN(N=Nc1ccc([N+](=O)[O-])cc1)c1ccccc1 | -2 | 11 | -7 | 2 | 17
O=C1C(F)=CC(COC(c2ccccc2)(c2ccccc2)c2ccccc2)OC1n1cc(F)c(=O)[nH]c1=O (centres undefined) | . | 99* | 67* | -6 | .
COCCN(C(=O)CSc1nnc(-c2ccncc2)n1C)c1c(N)n(CC(C)C)c(=O)[nH]c1=O | . | -6 | -8 | -9 | .
C=C(C)CNC(=S)N/N=C(\C)c1ccc(Cl)s1 | -6 | 19 | 18 | 18 | 19
CCOC(=O)C1CCN(C(=O)COC(=O)Cc2ccc(Cl)cc2)CC1 | 0 | 10 | -4 | -1 | -6
O=C(CSc1nnc(SCc2ccccc2)s1)N/N=C/C=C\c1ccco1 | -4 | 32 | 0 | 12 | 10
O=C(NCc1ccccc1)c1cccc(NC(=O)C2CCCC2)c1 | . | 1 | 2 | -8 | .
O=C(NC(=S)Nc1cc(Cl)ccc1O)c1cccc(Br)c1 | -8 | 59* | 38 | 18 | 28
O=C(c1ccc(Cl)cc1)N1CCC(C(=O)N2CCN(c3ncccn3)CC2)CC1 | -5 | -5 | -1 | 48* | 10
CCO[C@@H]1OC(C(=O)N2CCN(Cc3ccccc3)CC2)=C[C@H](c2ccc(Br)cc2)[C@H]1CCCO | -7 | 58* | 48* | 37 | 7
Cc1cc(OCC(=O)OCC(=O)N(C)c2c(N)n(Cc3ccccc3)c(=O)[nH]c2=O)ccc1Cl | 0 | 8 | 0 | -2 | -1
O=C(Nc1ccc(Oc2c(F)c(F)c(F)c(F)c2F)cc1)OC1CCN2Cc3ccccc3N=C12 (centres undefined) | 7 | -2 | 3 | 44* | -2
CNc1c(C(=O)O)ccc2c1C(=O)c1ccccc1C2=O | -2 | 53* | 34 | -3 | -5
Cc1ccc(C(=O)COC(=O)CCS(=O)(=O)c2ccccc2)cc1[N+](=O)[O-] | -9 | 29 | 26 | 5 | 39
CC(C)(C)OC(=O)N[C@@H](Cc1ccccc1)c1nnc(S(=O)(=O)Cc2cccc(F)c2)o1 | 0 | 69* | . | . | 29
CCN1C(=O)/C(=C2/C=Cc3ccccc3N2CC)SC1=S | -6 | 33 | 21 | 5 | 16
O=C1C(Cl)=C(N2CCCCC2)C(=O)C(Cl)=C1c1cnc(N2CCCCC2)s1 | 7 | 70* | 14 | -16 | -16
O=C(/C=C\c1ccccc1OC(=O)c1ccccc1F)c1cc2ccccc2o1 | 2 | 42 | 16 | 45* | 34
NS(=O)(=O)c1ccc(NC(=O)COC(=O)c2ccc([N+](=O)[O-])s2)cc1 | 17* | -2 | -16 | -9 | -59
CCc1ccc(S(=O)(=O)/N=C2/C=C(Sc3ncn[nH]3)C(=O)c3ccccc32)cc1 | . | . | 54* | 3 | .
O=C(COc1ccc(Cl)cc1)N1CCN(c2ccc([N+](=O)[O-])c(N3CCCCC3)c2)CC1 | -4 | 10 | 2 | 78* | 17
COc1ccc(NS(=O)(=O)c2cc([N+](=O)[O-])ccc2N/N=C/c2c(C)[nH]c3ccccc23)cc1 | . | 58* | 35 | 30 | .
COc1ccc(CS(=O)(=O)/C(Cl)=C(/Cl)C(=O)Nc2ccc(OC)nc2)cc1 | -5 | 28 | 40 | 72* | 18
CC(=O)OC(C)C1C2=C(C(=O)CC1(C)O)C(=O)c1c(ccc(-c3ccc4c(c3O)C(=O)C3=C(C4=O)C(C(C)OC(C)=O)C(C)(O)CC3=O)c1O)C2=O (centres undefined) | . | 52* | 29 | -9 | .
O=C(CSc1nc2ccc(Nc3nc(N4CCOCC4)nc(N4CCOCC4)n3)cc2s1)Nc1ccccc1Cl | 3 | -2 | -6 | 9 | -30
c1ccc(N=NC2=NN(c3ccccc3)CS2)cc1 | . | . | 42* | -1 | .
COCCOC(=O)C(C#N)c1nc2ccccc2nc1N1CCN(Cc2ccccc2)CC1 (centres undefined) | -4 | 36 | 14 | 29 | 9
